Laboratory results reported in publication PMC3217166 (Toxicology in vitro : an international journal published in …, 2011).
Values after ≈ are worked out from the molar mass of the structure shown. Values joined by “and” are separate entries in the source; they are usually repeats but may differ in a detail not shown here. Equal values may be shown once. Read-outs that look alike come from different tables or passages of the source.

How the values were obtained:
Type in all cases: cell-based, Human
TK6 cells [1] = assay: Generation of reactive oxygen species; conditions: for level of ROS generated: DEHP 234μM, MEHP 196μM (IC50's), cisplatin 13uM
TK6 cells [2] = conditions: DEHP 234μM, MEHP 196μM (IC50's), valinomycin 11 uM
[3] = system: caspases 3 and 7 in TK6 cells; assay: Activation of caspases 3 and 7
TK6 cells [4] = assay: Cell viability / IC50 by trypan blue exclusion; conditions: for IC50 (cell viability): same value expressed in mg/L
How it was run: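 TK6 lymphoblasts were grown in RPMI 1640 with 10% FBS at 37°C, 5% CO2, and subcultured at 1×10^6 cells per 3.5 mL to keep exponential growth. Cells were exposed for 24, 48 or 72 h to test compound at 10–500 μM ([…]). Viability was counted by trypan blue exclusion on an automated cell counter, and the 50% inhibitory concentration was read from the viability curves.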

[5] = 24 hours exposure, DEHP and MEHP at IC50's, staurosporine 1 uM
[6] = 48 hours exposure, DEHP 234μM, MEHP 196μM (IC50's), staurosporine 1μM
[7] = read-out: IC50 (cell viability), 24 hours of exposure
[8] = read-out: IC50 (cell viability), 48 hours of exposure
[9] = read-out: IC50 (cell viability), 72 hours of exposure

Row | SMILES | level of ROS generated (TK6 cells [1]; 24 hours exposure) | level of ROS generated (TK6 cells [1]; 48 hours exposure) | mitochondrial membrane permeability (TK6 cells [2]; 24 hours exposure) | mitochondrial membrane permeability (TK6 cells [2]; 48 hours exposure) | caspases 3 and 7 activation [3, 5] | caspases 3 and 7 activation [3, 6] | IC50 (cell viability) (TK6 cells [4]; 48 hours of exposure) | IC50 (cell viability) (TK6 cells [4]; 72 hours of exposure) | IC50 (TK6 cells [4]; [7]) | IC50 (TK6 cells [4]; [8]) | IC50 (TK6 cells [4]; [9]) | ROS production relative to the parent DEHP (TK6 cells [1]; comparison among phthalates at IC50 doses)
1 | N.N.[Cl][Pt][Cl] [Cisplatin, cis-diammineplatinum (II) dichloride, reference compound] | 1348.85 FSU | 1575.35 FSU |  |  |  |  |  |  |  |  |  | 
2 | CCCCC(CC)COC(=O)c1ccccc1C(=O)OCC(CC)CCCC (centres unmarked) [DEHP, diethylhexyl phthalate] | 458.54 FSU | 793.27 FSU | 1100.85 FSU | 2505.58 FSU | 122.13 FSU | 1406.94 FSU | 91.4 µg/mL (≈ 234 µM) | 39.06 µg/mL (≈ 100 µM) | ~250 µM and 250 µM | 234 µM | 100 µM | 
3 | CCCCC(CC)COC(=O)c1ccccc1C(=O)O (centres unmarked) [MEHP, monoethylhexyl phthalate] | 816.53 FSU | 1518.75 FSU | 1630.94 FSU | 2210.09 FSU | 292.80 FSU | 1209.72 FSU | 54.55 µg/mL (≈ 196 µM) | 22.27 µg/mL (≈ 80 µM) | 250 µM | 196 µM | 80 µM | twice as much
4 | CN[C@@H]1C[C@H]2O[C@@](C)([C@@H]1OC)n1c3ccccc3c3c4c(c5c6ccccc6n2c5c31)C(=O)NC4 [Staurosporine, reference compound] |  |  |  |  | 1390.92 FSU | 1322.55 FSU |  |  |  |  |  | 
5 | CC(C)[C@@H]1NC(=O)[C@H](C)OC(=O)[C@@H](C(C)C)NC(=O)[C@@H](C(C)C)OC(=O)[C@H](C(C)C)NC(=O)[C@H](C)OC(=O)[C@@H](C(C)C)NC(=O)[C@@H](C(C)C)OC(=O)[C@H](C(C)C)NC(=O)[C@H](C)OC(=O)[C@@H](C(C)C)NC(=O)[C@@H](C(C)C)OC1=O [valinomycin, Valinomycin, reference compound] |  |  | 1079.18 FSU | 2327.65 FSU |  |  |  |  |  |  |  | 
